Results published in ChEMBL document CHEMBL1131093, “ATP-Citrate lyase as a target for hypolipidemic intervention. 2. Synthesis and evaluation of (3R,5S)-omega-substituted-3-carboxy-3, 5-dihydroxyalkanoic acids and their gamma-lactone prodrugs as inhibitors of the enzyme in vitro and in vivo” (J Med Chem, 1998).

Key:
ATP-citrate synthase [1] = biological target: T1, ATP-citrate synthase (Homo sapiens, UniProt P53396); assay: Inhibitory activity against human recombinant ATP-Citrate Lyase (ACL) enzyme
T1 sequence (P53396 whole entry): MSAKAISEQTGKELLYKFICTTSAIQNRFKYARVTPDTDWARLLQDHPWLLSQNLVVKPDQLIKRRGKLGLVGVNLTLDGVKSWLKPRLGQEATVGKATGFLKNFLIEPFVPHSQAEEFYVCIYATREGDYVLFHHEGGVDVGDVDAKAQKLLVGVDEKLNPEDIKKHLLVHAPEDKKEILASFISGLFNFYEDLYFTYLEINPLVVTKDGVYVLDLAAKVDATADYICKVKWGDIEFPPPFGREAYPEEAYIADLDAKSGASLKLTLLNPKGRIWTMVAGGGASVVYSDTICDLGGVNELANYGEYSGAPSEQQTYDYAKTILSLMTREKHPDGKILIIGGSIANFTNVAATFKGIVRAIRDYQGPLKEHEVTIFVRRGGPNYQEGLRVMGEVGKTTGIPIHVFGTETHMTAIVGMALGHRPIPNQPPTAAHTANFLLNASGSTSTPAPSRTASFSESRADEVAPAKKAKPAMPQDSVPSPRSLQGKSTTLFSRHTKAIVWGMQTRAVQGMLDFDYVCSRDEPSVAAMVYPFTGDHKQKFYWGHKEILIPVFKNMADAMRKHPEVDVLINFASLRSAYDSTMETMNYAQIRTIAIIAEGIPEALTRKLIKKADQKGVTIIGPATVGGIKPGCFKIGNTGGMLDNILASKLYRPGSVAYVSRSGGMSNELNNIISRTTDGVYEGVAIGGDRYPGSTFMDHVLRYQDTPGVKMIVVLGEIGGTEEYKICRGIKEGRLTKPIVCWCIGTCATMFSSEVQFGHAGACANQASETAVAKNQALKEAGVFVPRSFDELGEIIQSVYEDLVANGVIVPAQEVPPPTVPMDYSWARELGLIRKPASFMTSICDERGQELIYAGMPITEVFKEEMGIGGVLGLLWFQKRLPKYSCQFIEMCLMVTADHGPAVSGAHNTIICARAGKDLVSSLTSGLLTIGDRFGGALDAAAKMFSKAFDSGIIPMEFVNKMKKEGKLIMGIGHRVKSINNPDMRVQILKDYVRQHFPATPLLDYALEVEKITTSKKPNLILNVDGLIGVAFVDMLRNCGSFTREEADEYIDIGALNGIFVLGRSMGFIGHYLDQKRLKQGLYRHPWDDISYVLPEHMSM
Summary of the method: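 Human recombinant ATP-citrate lyase was used. Lactone intermediates were hydrolysed with aqueous NaOH to the hydroxy acid before being added to the enzyme buffer mix. Potency was reported as the reversible Ki.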

ATP-citrate synthase [2] = biological target: T2, ATP-citrate synthase (Rattus norvegicus, UniProt P16638); assay: Inhibitory activity was tested against rat ATP-Citrate Lyase (ACL) enzyme
T2 sequence (P16638 whole entry): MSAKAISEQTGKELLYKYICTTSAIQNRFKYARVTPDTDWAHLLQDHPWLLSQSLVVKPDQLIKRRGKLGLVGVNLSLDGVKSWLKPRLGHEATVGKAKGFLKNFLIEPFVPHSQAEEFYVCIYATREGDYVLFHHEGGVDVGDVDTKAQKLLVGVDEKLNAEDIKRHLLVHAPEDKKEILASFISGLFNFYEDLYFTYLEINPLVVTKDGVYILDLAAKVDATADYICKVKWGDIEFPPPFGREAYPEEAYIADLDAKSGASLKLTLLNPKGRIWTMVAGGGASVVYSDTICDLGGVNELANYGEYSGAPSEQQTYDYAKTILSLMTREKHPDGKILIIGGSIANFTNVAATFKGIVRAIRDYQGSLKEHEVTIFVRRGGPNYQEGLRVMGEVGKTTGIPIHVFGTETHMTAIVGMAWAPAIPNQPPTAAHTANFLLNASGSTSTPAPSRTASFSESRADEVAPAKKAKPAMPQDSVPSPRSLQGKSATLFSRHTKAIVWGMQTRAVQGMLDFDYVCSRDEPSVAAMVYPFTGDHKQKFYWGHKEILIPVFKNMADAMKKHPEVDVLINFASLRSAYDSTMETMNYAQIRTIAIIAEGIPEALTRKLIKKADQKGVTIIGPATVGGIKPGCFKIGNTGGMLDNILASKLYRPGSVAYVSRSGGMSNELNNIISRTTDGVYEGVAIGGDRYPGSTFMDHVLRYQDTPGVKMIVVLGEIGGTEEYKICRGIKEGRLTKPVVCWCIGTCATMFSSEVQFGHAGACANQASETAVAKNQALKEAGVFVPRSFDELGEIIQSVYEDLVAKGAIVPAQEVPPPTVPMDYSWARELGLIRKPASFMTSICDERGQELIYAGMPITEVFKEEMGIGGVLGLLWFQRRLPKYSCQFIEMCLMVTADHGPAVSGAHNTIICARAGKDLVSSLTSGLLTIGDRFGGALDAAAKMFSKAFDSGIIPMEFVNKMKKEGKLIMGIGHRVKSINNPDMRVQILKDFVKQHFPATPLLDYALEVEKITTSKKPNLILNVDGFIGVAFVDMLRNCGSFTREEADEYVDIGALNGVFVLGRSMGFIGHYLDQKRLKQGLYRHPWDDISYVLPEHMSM

[3] = biological target: T3, ATP-citrate synthase (Homo sapiens) (UniProt P53396); assay: Inhibitory activity was tested against human recombinant ATP-Citrate Lyase (ACL) enzyme at 100 uM
T3 sequence (whole entry): T1 sequence (P53396 whole entry)

ATP-citrate synthase [4] = biological target: T2, ATP-citrate synthase; assay: Inhibitory activity was tested against ATP-Citrate Lyase (ACL) enzyme in rat
Rattus norvegicus [5] = assay: % Reduction of plasma triglyceride in the rat was measured at dose 37.5 mg/kg/d; assay type: functional
Summary of the method: (§1)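 Male Sprague-Dawley rats were kept on a reverse 12 h light/12 h dark cycle with free access to RM1 powdered diet and water. Compound was given orally by gavage as two doses 24 h apart. Blood was drawn mid dark cycle, 4 h after the second dose, into EDTA. Plasma was separated at 1500g for 15 min. Triglyceride was measured enzymatically (GPO-PAP) and reported as % reduction from control.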

Rattus norvegicus [6] = assay: % Reduction of plasma triglyceride in the rat was measured at dose 75 mg/kg/d; assay type: functional; summary of the method: as §1
HepG2 [7] = assay: Inhibition of fatty acid synthesis in HepG2 cells was measured at 3 uM concentration.; assay type: functional, Homo sapiens; design: scale not given: the % may be the effect or the level left
Summary of the method: (§2)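 Compounds were applied to HepG2 cells as their γ-lactone prodrugs. De novo cholesterol synthesis, fatty acid synthesis and cellular ATP levels were each expressed as % of control. Significance was marked at p < 0.001.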

HepG2 [8] = assay: Inhibition of cholesterol synthesis in HepG2 cells was measured at 10 uM concentration.; assay type: functional, Homo sapiens; design: scale not given: the % may be the effect or the level left; summary of the method: as §2
HepG2 [9] = assay: Inhibition of fatty acid synthesis in HepG2 cells was measured at 10 uM concentration.; assay type: functional, Homo sapiens; design: scale not given: the % may be the effect or the level left; summary of the method: as §2
HepG2 [10] = assay: Inhibition of ATP levels in HepG2 cells was measured at 10 uM concentration.; assay type: functional, Homo sapiens; design: scale not given: the % may be the effect or the level left; summary of the method: as §2
HepG2 [11] = assay: Inhibition of cholesterol synthesis in HepG2 cells was measured at 3 uM concentration.; assay type: functional, Homo sapiens; design: scale not given: the % may be the effect or the level left; summary of the method: as §2
HepG2 [12] = assay: Inhibition of ATP levels in HepG2 cells was measured at 3 uM concentration.; assay type: functional, Homo sapiens; design: scale not given: the % may be the effect or the level left; summary of the method: as §2

Compound	Ki (ATP-citrate synthase [1])	also measured
Cc1cc2cc(Cl)ccc2n1CCCCC[C@@H](O)C[C@](O)(CC(=O)O)C(=O)O	13000 nM	–
O=C(O)C[C@@](O)(C[C@H](O)CCCCCn1c2c(c3cc(Cl)ccc31)CCCC2)C(=O)O	2900 nM	–
O=C(O)C[C@@](O)(C[C@H](O)CCCCCCc1ccc(Cl)cc1O)C(=O)O	–	inhibition [3]: 24%
O=C(O)C[C@](O)(C(=O)O)[C@@H](O)CCCCCCCCc1ccc(Cl)cc1Cl	18000 nM	–
O=C(O)C[C@@](O)(C[C@H](O)CCCCCn1cc([N+](=O)[O-])c2cc(Cl)ccc21)C(=O)O	64000 nM	–
O=C(O)C[C@@](O)(CCCCCCCCc1ccc(Cl)cc1Cl)C(=O)O	–	Ki (ATP-citrate synthase [4]): 2900 nM
O=C(O)C[C@@](O)(CC(=O)CCCCCCc1ccc(Cl)cc1Cl)C(=O)O	–	Ki (ATP-citrate synthase [2]): 1200 nM
O=C(O)C[C@@](O)(C[C@H](O)CCCCCn1c(-c2ccccc2)cc2cc(Cl)ccc21)C(=O)O	370 nM	–
O=C(O)C[C@@]1(O)C[C@@H](CCCCCCc2ccc(Cl)cc2COc2ccccc2)OC1=O	–	Reduction (Rattus norvegicus [5]): 22%; Reduction (Rattus norvegicus [6]): 34%
N[C@H](C(=O)O)[C@@](O)(CC(=O)O)C(=O)O	–	Ki (ATP-citrate synthase [4]): 11000 nM
O=C(O)C[C@@](O)(C[C@H](O)CCCCCn1cc(Cc2ccccc2)c2cc(Cl)ccc21)C(=O)O	2900 nM	–
O=C(O)C[C@@](O)(C[C@H](O)CCCCCn1c2ccccc2c2cc(Cl)ccc21)C(=O)O	710 nM	–
O=C(O)C[C@@](O)(C[C@H](O)CCCCCn1ccc2cc(Cl)ccc21)C(=O)O	3500 nM	–
O=C(O)[C@@H](O)[C@@](O)(C[C@H](O)CCCCCCc1ccc(Cl)cc1Cl)C(=O)O	620 nM	–
O=C(O)C[C@](O)(C(=O)O)[C@@H](O)CCCCCCCc1ccc(Cl)cc1Cl	5700 nM	–
O=C(O)C[C@@]1(O)C[C@@H](CCCCCn2c3ccccc3c3cc(Cl)ccc32)OC1=O	–	Reduction (Rattus norvegicus [5]): 16%; Reduction (Rattus norvegicus [6]): 33%
O=C(O)C[C@@]1(O)C[C@@H](CCCCCCc2ccc(Cl)cc2Cl)OC1=O	–	Control (HepG2 [7]): 114%; Control (HepG2 [8]): 53%; Reduction (Rattus norvegicus [5]): 31%; Reduction (Rattus norvegicus [6]): 56%; Control (HepG2 [9]): 74%; Control (HepG2 [10]): 97%; Control (HepG2 [11]): 98%; Control (HepG2 [12]): 97%
Cc1cn(CCCCC[C@@H](O)C[C@](O)(CC(=O)O)C(=O)O)c2ccc(Cl)cc12	9500 nM	–
O=C(O)C[C@@]1(O)C[C@@H](CCCCCC2c3ccccc3-c3cc(Cl)ccc32)OC1=O (some centres undefined)	–	Reduction (Rattus norvegicus [5]): 5%; Reduction (Rattus norvegicus [6]): 16%
O=C(O)C[C@@](O)(C[C@H](O)CCCCCn1ccc2cc(Cl)cc(Cl)c21)C(=O)O	1800 nM	–
O=C(O)C[C@@](O)(C[C@H](O)CCCCCn1ccc2ccc(Cl)cc21)C(=O)O	41000 nM	–
Cc1ccc(C)n1-c1cc(Cl)ccc1CCCCCC[C@@H](O)C[C@](O)(CC(=O)O)C(=O)O	–	inhibition [3]: 67%
O=C(O)C[C@@](O)(C[C@H](O)CCCCn1ccc2cc(Cl)ccc21)C(=O)O	160000 nM	–
O=C(O)[C@H](O)[C@@](O)(C[C@H](O)CCCCCCc1ccc(Cl)cc1Cl)C(=O)O	550 nM	–
O=C(O)C[C@@](O)(C[C@H](O)CCCCCn1cc(-c2ccccc2)c2cc(Cl)ccc21)C(=O)O	11000 nM	–

Now from value to molecule, other results behind:

Ki (ATP-citrate synthase [1])	Compound	also measured
21000 nM	O=C(O)C[C@@](O)(C[C@H](O)CCCCCCc1ccc(Cl)cc1-c1ccc(Cl)cc1Cl)C(=O)O	–
880 nM	O=C(O)C[C@@](O)(C[C@H](O)CCCCCCc1ccc(Cl)cc1Cl)C(=O)O (stereo in doubt; (+)-45)	Ki (ATP-citrate synthase [2]): 700 nM
580 nM	Cc1cn(-c2cc(Cl)ccc2CCCCCC[C@@H](O)C[C@](O)(CC(=O)O)C(=O)O)cc1C (stereo in doubt; (+)-58)	–
1100 nM	O=C(O)C[C@@](O)(C[C@H](O)CCCCCCc1ccc(Cl)cc1OCc1ccccc1)C(=O)O	–
770 nM	O=C(O)C[C@@](O)(C[C@H](O)CCCCCCc1ccc(Cl)cc1Cl)C(=O)O (stereo in doubt; (-)-45)	Ki (ATP-citrate synthase [2]): 700 nM
3900 nM	O=C(O)C[C@@](O)(C[C@H](O)CCCCCCc1ccc(Cl)cc1-n1cccc1)C(=O)O	–
3200 nM	O=C(O)C[C@@](O)(C[C@H](O)CCCCCCn1ccc2cc(Cl)ccc21)C(=O)O	–
2700 nM	O=C(O)C[C@@](O)(C[C@H](O)CCCCCCc1ccc(Cl)cc1-c1ccc(F)cc1)C(=O)O	–
300 nM	Cc1cn(-c2cc(Cl)ccc2CCCCCC[C@@H](O)C[C@](O)(CC(=O)O)C(=O)O)cc1C (stereo in doubt; 58)	–
2700 nM	Cc1ccc(-c2cc(Cl)ccc2CCCCCC[C@@H](O)C[C@](O)(CC(=O)O)C(=O)O)cc1	–
5000 nM	O=C(O)C[C@@](O)(C[C@H](O)CCCCCCc1ccc(Cl)cc1-c1ccc(Cl)cc1)C(=O)O	–
5100 nM	COc1ccc(-c2cc(Cl)ccc2CCCCCC[C@@H](O)C[C@](O)(CC(=O)O)C(=O)O)cc1	–
750 nM	O=C(O)C[C@@](O)(C[C@H](O)CCCCCCc1ccc(Cl)cc1-c1ccccc1)C(=O)O	–
2000 nM	O=C(O)C[C@@](O)(C[C@@H](O)CCCCCCc1ccc(Cl)cc1Cl)C(=O)O	–
340 nM	Cc1cn(-c2cc(Cl)ccc2CCCCCC[C@@H](O)C[C@](O)(CC(=O)O)C(=O)O)cc1C (stereo in doubt; (-)-58)	–
19000 nM	COc1cc(Cl)ccc1CCCCCC[C@@H](O)C[C@](O)(CC(=O)O)C(=O)O	–
220 nM	O=C(O)C[C@@](O)(C[C@H](O)CCCCCC1c2ccccc2-c2cc(Cl)ccc21)C(=O)O (some centres undefined)	–
